In ChEMBL document CHEMBL1153492, “Design, synthesis, and structure-activity relationships of 1,3-dihydrobenzimidazol-2-one analogues as anti-HIV agents” (Bioorg Med Chem, 2009):

Experiments:
[1] = Selectivity index, CC50 for human MT4 cells to EC50 for HIV1 3B; format: toxicity, cell-based; details: read-out: Ratio CC50/EC50
[2] = biological target: Human immunodeficiency virus type 1 reverse transcriptase (Human immunodeficiency virus 1, UniProt Q72547); assay: Inhibition of HIV1 recombinant RNA-dependent DNA polymerase activity of reverse transcriptase assessed as incorporation of radioactive dTTP into poly(rA)/oligo(dT)
[3] = Cytotoxicity against human MT4 cells after 5 days; format: cell-based
Outline: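 Run in MT-4 cells in parallel with the HIV-1 IIIB cytopathicity assay, with 37 °C incubation for 5 days and a read-out of viable MT-4 cell number.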

[4] = test system: Human immunodeficiency virus 1; assay: Antiviral activity against HIV1 3B infected in human MT4 cells assessed as reduction of virus-induced cytopathic effect after 5 days; format: functional, organism-based; details: Human immunodeficiency virus 1, 3B, MT4, 120 h
Outline: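 MT-4 cells infected with HIV-1 IIIB at about 100-times the CCID50 per ml of cell suspension, plated and mixed with compound, then incubated at 37 °C for 5 days. Viable cell number was then determined. EC50 is the concentration that reduces virus-induced cytopathicity by 50%.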

| IC50 [2] [µM] | EC50 [4] [µM] | Compound | selectivity ratio [1] | CC50 at 120 h [3] [µM] |
| --- | --- | --- | --- | --- |
| > 40 | > 172 | O=C1CN(S(=O)(=O)c2ccc(F)cc2)c2cc(Cl)ccc2N1 | < 1 | 172 |
| 30.4 | 6.96 | O=C(CCl)Nc1ccc(Cl)cc1NS(=O)(=O)c1c(F)cccc1F | 25 | 175 |
| 1.67 | 1.09 | O=C1CN(S(=O)(=O)c2c(Cl)cccc2Cl)c2cc(Cl)ccc2N1 | > 293 | > 319 |
| 0.85 | 0.23 | O=c1[nH]c2ccc(Cl)cc2n1S(=O)(=O)c1ccccc1F | > 1660 | > 383 |
| 0.36 | 0.149 | N#Cc1cccc(S(=O)(=O)n2c(=O)[nH]c3ccc(Cl)cc32)c1 | 1360 | 205 |
| > 40 | 7.04 | O=C1CN(S(=O)(=O)c2cccc(F)c2)c2cc(Cl)ccc2N1 | 27 | 189 |
| > 40 | 6.1 | O=C1CN(S(=O)(=O)c2ccccc2F)c2cc(Cl)ccc2N1 | 32 | 197 |
| > 100 | 1.52 | O=c1[nH]c2ccc(Cl)cc2n1S(=O)(=O)c1c(Cl)cccc1Cl | > 218 | > 331 |
| > 40 | 0.1 | Cc1cc(C)cc(S(=O)(=O)N2CC(=O)Nc3ccc(Cl)cc32)c1 | 782 | 80.6 |
| 0.132 | 0.043 | O=c1[nH]c2ccc(Cl)cc2n1S(=O)(=O)c1cccc(F)c1 | 2960 | 128 |
| > 40 | ≥ 47.7 | N#Cc1cccc(S(=O)(=O)N2CC(=O)Nc3ccc(Cl)cc32)c1 | ≤ 4 | 186 |
| > 40 | 36 | O=c1[nH]c2ccc(Cl)cc2n1S(=O)(=O)c1ccc(F)cc1 | ≥ 10 | ≥ 355 |
| > 40 | 14 | O=C1CN(S(=O)(=O)c2cc(F)cc(F)c2)c2cc(Cl)ccc2N1 | 13 | 187 |
| > 40 | 26.7 | O=C1CN(S(=O)(=O)c2cc(Cl)cc(Cl)c2)c2cc(Cl)ccc2N1 | > 8 | ≥ 206 |
| > 40 | 20.7 | O=C1CN(S(=O)(=O)c2c(F)cccc2F)c2cc(Cl)ccc2N1 | 9 | 180 |
| 284 | > 156 | N#Cc1cccc(S(=O)(=O)Nc2cc(Cl)ccc2NC(=O)CCl)c1 | < 1 | > 156 |
| – | – | Cc1ccnc2c1NC(=O)c1cccnc1N2C1CC1 [NEVIRAPINE] | – | > 15 |
| 3.36 | 0.047 | Cc1cc(C)cc(S(=O)(=O)Nc2cc(Cl)ccc2NC(=O)CCl)c1 | 747 | 35.1 |
| 32.7 | 1.5 | O=C(CCl)Nc1ccc(Cl)cc1NS(=O)(=O)c1c(Cl)cccc1Cl | 107 | 160 |
| 15.9 | 8.99 | O=C(CCl)Nc1ccc(Cl)cc1NS(=O)(=O)c1cc(Cl)cc(Cl)c1 | > 32 | > 292 |
| 0.003 | 0.048 | O=c1[nH]c2ccc(Cl)cc2n1S(=O)(=O)c1cc(Cl)cc(Cl)c1 | 3740 | 179 |
| – | – | O=C1Nc2ccc(Cl)cc2[C@@](C#CC2CC2)(C(F)(F)F)O1 [EFAVIRENZ] | – | > 6 |
| 27.8 | 11.2 | O=C(CCl)Nc1ccc(Cl)cc1NS(=O)(=O)c1cc(F)cc(F)c1 | 16 | 179 |
